Measured values reported in ChEMBL document CHEMBL4396871, “Leveraging a Low-Affinity Diazaspiro Orthosteric Fragment to Reduce Dopamine D3 Receptor (D3R) Ligand Promiscuity across Highly Conserved Aminergic G-Protein-Coupled Receptors (GPCRs)” (J Med Chem, 2019).

Assays:
[1] = target: 5-hydroxytryptamine receptor 1D (Homo sapiens) (UniProt P28221); test: Displacement of [3H]-5-CT from recombinant human 5HT1D receptor transiently expressed in HEKT cell membranes at 10 uM measured after 90 mins by microbeta scintillation counting method relative to control
Chain of 5-hydroxytryptamine receptor 1D (Homo sapiens) (P28221 whole entry): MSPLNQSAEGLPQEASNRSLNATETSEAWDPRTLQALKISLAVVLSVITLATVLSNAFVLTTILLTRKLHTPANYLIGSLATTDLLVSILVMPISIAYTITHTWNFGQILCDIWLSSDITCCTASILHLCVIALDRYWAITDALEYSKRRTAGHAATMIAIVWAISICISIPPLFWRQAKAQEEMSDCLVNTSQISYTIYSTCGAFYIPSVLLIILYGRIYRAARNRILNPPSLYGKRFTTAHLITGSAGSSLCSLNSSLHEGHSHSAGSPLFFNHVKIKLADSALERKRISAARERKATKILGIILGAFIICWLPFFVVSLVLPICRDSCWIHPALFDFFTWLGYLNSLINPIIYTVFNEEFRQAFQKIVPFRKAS
Outline: (§1)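 Primary screen at 10 μM compound, expressed as % receptor inhibition, from at least three experiments.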

[2] = target: Nicotinic acetylcholine receptor alpha2/beta4 (Homo sapiens) (UniProt P02708+P30926); test: Displacement of [3H]-epibatidine from recombinant human alpha2beta4 nACHR stably expressed in HEK cells at 10 uM measured after 90 mins by microbeta scintillation counting method relative to control; type: cell-based; outline: as §1
[3] = target: 5-hydroxytryptamine receptor 3A (Homo sapiens) (UniProt P46098); test: Displacement of [3H]-GR65630 from recombinant human 5HT3 receptor transiently expressed in HEKT cell membranes at 10 uM measured after 90 mins by microbeta scintillation counting method relative to control; outline: as §1
Chain of 5-hydroxytryptamine receptor 3A (Homo sapiens) (P46098 whole entry): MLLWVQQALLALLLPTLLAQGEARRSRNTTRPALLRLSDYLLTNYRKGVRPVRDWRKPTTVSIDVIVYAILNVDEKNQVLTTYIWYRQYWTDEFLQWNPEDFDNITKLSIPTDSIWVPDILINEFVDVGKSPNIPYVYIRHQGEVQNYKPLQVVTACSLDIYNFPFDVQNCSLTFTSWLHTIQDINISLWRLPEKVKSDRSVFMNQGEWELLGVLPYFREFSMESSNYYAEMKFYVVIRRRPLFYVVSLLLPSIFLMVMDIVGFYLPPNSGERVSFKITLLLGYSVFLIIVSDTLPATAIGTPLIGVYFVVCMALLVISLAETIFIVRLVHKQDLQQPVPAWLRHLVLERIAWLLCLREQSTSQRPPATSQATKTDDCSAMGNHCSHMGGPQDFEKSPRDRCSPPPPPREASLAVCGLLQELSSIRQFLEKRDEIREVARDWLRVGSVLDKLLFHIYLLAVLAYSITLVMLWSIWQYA

[4] = target: GABA-A receptor; anion channel (Rattus norvegicus) (UniProt O09028+P15431+P18506+P18508+P19969+P20236+P23574+P23576+P28471+P28473+P30191+P62813+P63079+P63138+Q91ZM7+Q9ES14); test: Displacement of [3H]-muscimol from rat brain GABAA receptor at 10 uM measured after 90 mins by microbeta scintillation counting method relative to control; outline: as §1
[5] = target: 5-hydroxytryptamine receptor 6 (Homo sapiens) (UniProt P50406); test: Displacement of [3H]-LSD from recombinant human 5HT6 receptor stably expressed in HEK cell membranes at 10 uM measured after 90 mins by microbeta scintillation counting method relative to control; outline: as §1
[6] = target: Muscarinic acetylcholine receptor M5 (Homo sapiens) (UniProt P08912); test: Displacement of [3H]-QNB/[3H]-NMS from human muscarinic M5 receptor expressed in stable CHO cells at 10 uM after 90 mins by microbeta scintillation counting method relative to control; type: cell-based; outline: as §1
[7] = target: Histamine H2 receptor (Homo sapiens, UniProt P25021); test: Displacement of [125I]-Iodo-aminopotentidine from human histamine H2 receptor expressed in stable HEK cells after 90 mins by microbeta scintillation counting method; type: cell-based
Chain of Histamine H2 receptor (P25021 whole entry): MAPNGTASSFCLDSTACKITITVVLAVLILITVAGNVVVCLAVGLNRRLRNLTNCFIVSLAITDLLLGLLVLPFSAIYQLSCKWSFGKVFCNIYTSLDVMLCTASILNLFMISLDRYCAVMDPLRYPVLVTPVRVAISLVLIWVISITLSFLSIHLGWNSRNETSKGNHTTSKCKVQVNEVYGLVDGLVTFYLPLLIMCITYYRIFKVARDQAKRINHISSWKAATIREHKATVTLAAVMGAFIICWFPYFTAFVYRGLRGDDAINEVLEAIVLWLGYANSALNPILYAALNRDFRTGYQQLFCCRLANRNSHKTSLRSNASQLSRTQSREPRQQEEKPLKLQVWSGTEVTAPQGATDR

[8] = target: 5-hydroxytryptamine receptor 2B (Homo sapiens, UniProt P41595); test: Displacement of [3H]-LSD from recombinant human 5HT2B receptor stably expressed in HEK cell membranes measured after 90 mins by microbeta scintillation counting method
Chain of 5-hydroxytryptamine receptor 2B (P41595 whole entry): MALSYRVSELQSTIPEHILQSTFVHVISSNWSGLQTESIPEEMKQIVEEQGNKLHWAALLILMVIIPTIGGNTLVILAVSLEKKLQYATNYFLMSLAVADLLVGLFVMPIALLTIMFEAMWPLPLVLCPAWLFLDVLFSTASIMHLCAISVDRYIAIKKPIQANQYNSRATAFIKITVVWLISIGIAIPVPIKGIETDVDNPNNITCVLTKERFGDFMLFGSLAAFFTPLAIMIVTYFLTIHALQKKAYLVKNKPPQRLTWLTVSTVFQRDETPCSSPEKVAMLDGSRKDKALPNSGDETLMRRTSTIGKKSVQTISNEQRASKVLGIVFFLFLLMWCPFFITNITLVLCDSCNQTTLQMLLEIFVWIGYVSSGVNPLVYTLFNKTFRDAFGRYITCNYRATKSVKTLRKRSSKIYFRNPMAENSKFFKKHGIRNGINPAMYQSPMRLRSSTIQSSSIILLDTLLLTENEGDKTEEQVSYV

[9] = target: D2 dopamine receptor (Homo sapiens, UniProt P14416); test: Agonist activity at recombinant human D2 receptor expressed in CHOK1 cells assessed as induction of beta arrestin2 recruitment measured after 30 mins by coelenterazine-based beta-galactosidase reporter gene assay; type: ADME, cell-based
[10] = target: Histamine H4 receptor (Homo sapiens) (UniProt Q9H3N8); test: Displacement of [3H]-histamine from human histamine H4 receptor stably expressed in HEKT cell membranes at 10 uM after 90 mins by microbeta scintillation counting method relative to control; outline: as §1
[11] = target: D(1A) dopamine receptor (Homo sapiens, UniProt P21728); test: Agonist activity at recombinant human D1 receptor expressed in CHOK1 cells assessed as induction of beta arrestin2 recruitment measured after 30 mins by coelenterazine-based beta-galactosidase reporter gene assay; type: cell-based
Chain of D(1A) dopamine receptor (P21728 whole entry): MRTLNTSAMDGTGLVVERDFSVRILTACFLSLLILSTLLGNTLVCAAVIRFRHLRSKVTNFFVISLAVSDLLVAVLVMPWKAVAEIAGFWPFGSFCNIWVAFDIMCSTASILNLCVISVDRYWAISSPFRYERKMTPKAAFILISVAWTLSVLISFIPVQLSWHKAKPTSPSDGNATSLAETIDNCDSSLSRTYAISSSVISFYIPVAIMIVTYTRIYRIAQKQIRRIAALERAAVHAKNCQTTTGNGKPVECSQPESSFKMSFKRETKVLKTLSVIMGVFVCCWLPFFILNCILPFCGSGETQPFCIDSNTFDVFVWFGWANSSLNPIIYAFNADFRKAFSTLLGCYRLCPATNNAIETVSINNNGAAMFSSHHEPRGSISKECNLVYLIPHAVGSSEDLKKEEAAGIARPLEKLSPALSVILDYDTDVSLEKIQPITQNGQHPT

[12] = target: Alpha-2C adrenergic receptor (Homo sapiens, UniProt P18825); test: Displacement of [3H]-rauwolscine from recombinant human alpha2C adrenergic receptor stably expressed in MDCK cells measured after 90 mins by microbeta scintillation counting method; type: cell-based
Chain of Alpha-2C adrenergic receptor (P18825 whole entry): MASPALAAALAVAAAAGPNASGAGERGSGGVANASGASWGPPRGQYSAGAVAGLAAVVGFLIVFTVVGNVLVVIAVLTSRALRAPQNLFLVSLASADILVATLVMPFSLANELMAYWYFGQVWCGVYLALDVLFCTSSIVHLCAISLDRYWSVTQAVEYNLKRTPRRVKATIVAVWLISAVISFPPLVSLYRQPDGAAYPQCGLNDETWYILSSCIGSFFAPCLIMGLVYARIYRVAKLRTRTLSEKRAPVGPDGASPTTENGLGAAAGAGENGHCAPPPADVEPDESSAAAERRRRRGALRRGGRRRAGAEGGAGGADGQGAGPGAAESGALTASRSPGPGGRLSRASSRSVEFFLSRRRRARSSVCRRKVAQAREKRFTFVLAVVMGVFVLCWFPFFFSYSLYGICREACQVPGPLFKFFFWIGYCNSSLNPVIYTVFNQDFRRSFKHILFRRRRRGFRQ

[13] = target: Histamine H1 receptor (Homo sapiens, UniProt P35367); test: Displacement of [3H]-pyrilamine from recombinant human H1 receptor stably expressed in HEK cell membranes measured after 90 mins by microbeta scintillation counting method
[14] = target: Beta-1 adrenergic receptor (Homo sapiens) (UniProt P08588); test: Displacement of [125I]-pindolol from recombinant human beta1 adrenergic stably expressed in CHO Flp-In cells at 10 uM measured after 90 mins by microbeta scintillation counting method relative to control; type: cell-based; outline: as §1
[15] = target: Neuronal acetylcholine receptor; alpha4/beta2 (Homo sapiens) (UniProt P17787+P43681); test: Displacement of [3H]-epibatidine from recombinant human alpha4beta2 nACHR stably expressed in HEK cells at 10 uM measured after 90 mins by microbeta scintillation counting method relative to control; type: cell-based; outline: as §1
[16] = target: Neuronal acetylcholine receptor; alpha4/beta4 (Homo sapiens) (UniProt P30926+P43681); test: Displacement of [3H]-epibatidine from recombinant human alpha4beta4 nACHR stably expressed in HEK cells at 10 uM measured after 90 mins by microbeta scintillation counting method relative to control; type: cell-based; outline: as §1
[17] = target: Muscarinic acetylcholine receptor M1 (Homo sapiens) (UniProt P11229); test: Displacement of [3H]-QNB/[3H]-NMS from human muscarinic M1 receptor expressed in stable CHO cells at 10 uM after 90 mins by microbeta scintillation counting method relative to control; type: cell-based; outline: as §1
[18] = target: T1, D(3) dopamine receptor (Homo sapiens, UniProt P35462); test: Antagonist activity at recombinant human D3 receptor expressed in CHOK1 cells assessed as inhibition of dopamine-induced beta arrestin2 recruitment preincubated for 30 mins followed by dopamine addition and measured after 90 mins by coelenterazine-based beta-galactosidase reporter gene assay; type: cell-based
T1 sequence (P35462 whole entry): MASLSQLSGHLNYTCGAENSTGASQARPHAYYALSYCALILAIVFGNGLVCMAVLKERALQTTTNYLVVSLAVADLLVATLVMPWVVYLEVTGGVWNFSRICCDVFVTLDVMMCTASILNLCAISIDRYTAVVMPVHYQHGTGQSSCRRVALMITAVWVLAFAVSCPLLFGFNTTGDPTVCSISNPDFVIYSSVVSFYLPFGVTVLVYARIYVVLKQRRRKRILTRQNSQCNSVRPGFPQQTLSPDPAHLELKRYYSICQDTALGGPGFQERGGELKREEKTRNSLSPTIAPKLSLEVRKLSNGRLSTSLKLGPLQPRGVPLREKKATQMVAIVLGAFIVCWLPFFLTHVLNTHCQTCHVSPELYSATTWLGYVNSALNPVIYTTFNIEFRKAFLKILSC

[19] = target: Alpha-1A adrenergic receptor (Homo sapiens, UniProt P35348); test: Displacement of [3H]-prazosin from recombinant human alpha1A adrenergic receptor measured after 90 mins by microbeta scintillation counting method
Chain of Alpha-1A adrenergic receptor (P35348 whole entry): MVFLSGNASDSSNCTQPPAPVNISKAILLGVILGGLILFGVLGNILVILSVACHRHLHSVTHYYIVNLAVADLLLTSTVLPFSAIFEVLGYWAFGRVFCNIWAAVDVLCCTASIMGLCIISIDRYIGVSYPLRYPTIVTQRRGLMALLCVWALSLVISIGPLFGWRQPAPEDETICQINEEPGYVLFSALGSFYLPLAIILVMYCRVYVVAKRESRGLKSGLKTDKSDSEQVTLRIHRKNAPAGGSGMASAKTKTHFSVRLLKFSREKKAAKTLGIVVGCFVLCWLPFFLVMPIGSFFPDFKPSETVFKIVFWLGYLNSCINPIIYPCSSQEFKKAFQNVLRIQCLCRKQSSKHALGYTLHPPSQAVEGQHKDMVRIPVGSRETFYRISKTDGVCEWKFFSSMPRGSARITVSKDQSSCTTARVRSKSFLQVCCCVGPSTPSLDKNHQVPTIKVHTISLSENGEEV

[20] = target: Kappa-type opioid receptor (Homo sapiens) (UniProt P41145); test: Displacement of [3H]-U69593 from KOR (unknown origin) at 10 uM after 90 mins by microbeta scintillation counting method relative to control; outline: as §1
Chain of Kappa-type opioid receptor (Homo sapiens) (P41145 whole entry): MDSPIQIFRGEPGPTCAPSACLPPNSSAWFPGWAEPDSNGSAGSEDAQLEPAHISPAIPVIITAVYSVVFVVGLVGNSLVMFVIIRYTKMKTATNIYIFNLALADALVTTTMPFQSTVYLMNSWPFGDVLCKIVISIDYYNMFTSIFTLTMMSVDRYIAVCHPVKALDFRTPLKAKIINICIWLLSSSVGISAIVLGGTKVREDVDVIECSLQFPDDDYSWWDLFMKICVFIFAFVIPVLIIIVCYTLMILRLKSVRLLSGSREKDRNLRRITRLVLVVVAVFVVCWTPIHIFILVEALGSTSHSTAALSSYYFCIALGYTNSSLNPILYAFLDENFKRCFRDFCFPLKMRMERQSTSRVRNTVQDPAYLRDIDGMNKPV

[21] = target: Neuronal acetylcholine receptor; alpha3/beta2 (Homo sapiens) (UniProt P17787+P32297); test: Displacement of [3H]-epibatidine from recombinant human alpha3beta2 nACHR stably expressed in HEK cells at 10 uM measured after 90 mins by microbeta scintillation counting method relative to control; type: cell-based; outline: as §1
[22] = target: Nicotinic acetylcholine receptor alpha2/beta2 (Homo sapiens) (UniProt P02708+P17787); test: Displacement of [3H]-epibatidine from recombinant human alpha2beta2 nACHR stably expressed in HEK cells at 10 uM measured after 90 mins by microbeta scintillation counting method relative to control; type: cell-based; outline: as §1
[23] = target: T1, D(3) dopamine receptor; test: Agonist activity at recombinant human D3 receptor expressed in CHOK1 cells assessed as induction of beta arrestin2 recruitment measured after 30 mins by coelenterazine-based beta-galactosidase reporter gene assay; type: cell-based
[24] = target: 5-hydroxytryptamine receptor 1E (Homo sapiens) (UniProt P28566); test: Displacement of [3H]-5-HT from recombinant human 5HT1E receptor stably expressed in HEK cell membranes at 10 uM measured after 90 mins by microbeta scintillation counting method relative to control; outline: as §1
Chain of 5-hydroxytryptamine receptor 1E (Homo sapiens) (P28566 whole entry): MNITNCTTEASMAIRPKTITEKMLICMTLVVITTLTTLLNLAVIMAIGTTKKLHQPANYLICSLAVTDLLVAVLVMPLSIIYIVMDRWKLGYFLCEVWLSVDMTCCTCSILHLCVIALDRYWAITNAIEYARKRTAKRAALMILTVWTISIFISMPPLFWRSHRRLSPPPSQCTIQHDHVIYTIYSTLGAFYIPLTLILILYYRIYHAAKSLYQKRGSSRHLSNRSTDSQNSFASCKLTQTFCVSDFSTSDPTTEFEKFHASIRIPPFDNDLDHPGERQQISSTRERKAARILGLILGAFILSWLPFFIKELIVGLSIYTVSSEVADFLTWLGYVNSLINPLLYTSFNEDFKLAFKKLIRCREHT

[25] = target: Alpha-1B adrenergic receptor (Homo sapiens, UniProt P35368); test: Displacement of [3H]-prazosin from recombinant human alpha1B adrenergic receptor transiently expressed in HEKT cells measured after 90 mins by microbeta scintillation counting method; type: cell-based
Chain of Alpha-1B adrenergic receptor (P35368 whole entry): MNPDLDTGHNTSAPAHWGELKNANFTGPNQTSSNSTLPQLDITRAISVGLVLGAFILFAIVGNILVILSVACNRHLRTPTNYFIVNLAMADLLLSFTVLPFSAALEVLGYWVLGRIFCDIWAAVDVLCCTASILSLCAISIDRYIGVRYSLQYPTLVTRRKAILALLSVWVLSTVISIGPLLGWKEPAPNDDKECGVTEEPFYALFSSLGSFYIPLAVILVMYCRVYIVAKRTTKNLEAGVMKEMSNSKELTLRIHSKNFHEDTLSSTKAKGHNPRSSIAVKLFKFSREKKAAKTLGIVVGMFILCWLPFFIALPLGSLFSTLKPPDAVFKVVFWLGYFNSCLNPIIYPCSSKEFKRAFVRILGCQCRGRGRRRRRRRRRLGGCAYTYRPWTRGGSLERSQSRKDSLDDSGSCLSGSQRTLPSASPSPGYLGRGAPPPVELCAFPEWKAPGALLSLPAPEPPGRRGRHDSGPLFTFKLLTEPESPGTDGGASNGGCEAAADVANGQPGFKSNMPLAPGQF

[26] = target: Mu-type opioid receptor (Homo sapiens) (UniProt P35372); test: Displacement of [3H]-DAMGO from human MOR stably expressed in HEK cell membranes at 10 uM after 90 mins by microbeta scintillation counting method relative to control; outline: as §1

| SMILES | inhibition [1] | inhibition [2] | inhibition [3] | inhibition [4] | inhibition [5] | inhibition [6] | Ki [7] | Ki [8] | inhibition [10] | EC50 [11] | Ki [12] | Ki [13] | inhibition [14] | inhibition [15] | inhibition [16] | inhibition [17] | IC50 [18] | Ki [19] | inhibition [20] | inhibition [21] | further results |
| --- | --- | --- | --- | --- | --- | --- | --- | --- | --- | --- | --- | --- | --- | --- | --- | --- | --- | --- | --- | --- | --- |
| COc1ccccc1N1CCN(CCCSc2nnc(-c3ccccc3)n2C)CC1 | > 50% | < 50% | < 50% | < 50% | < 50% | < 50% | 871 nM | 42 nM | < 50% | Not Active | 433 nM | 40 nM | < 50% | < 50% | < 50% | < 50% | 8.7 nM | 49 nM | < 50% | < 50% | EC50 ([9]; read-out: EC50): 254 nM; inhibition [22]: < 50%; EC50 ([23]; read-out: EC50): 167 nM; inhibition [24]: < 50%; Ki [25]: 94 nM; inhibition [26]: < 50% |
| COc1ccccc1N1CCC2(CCN(CCCSc3nnc(-c4ccccc4)n3C)CC2)CC1 | < 50% | < 50% | < 50% | < 50% | < 50% | < 50% | 596 nM | 2140 nM | < 50% | Not Active | 1560 nM | 8 nM | < 50% | < 50% | < 50% | 54% | 41.4 nM | 2180 nM | < 50% | < 50% | EC50 [9]: Not Active; inhibition [22]: < 50%; EC50 [23]: Not Active; inhibition [24]: < 50%; Ki [25]: 2170 nM; inhibition [26]: < 50% |
